What was measured:
Assay type in all cases: cell-based
BL cell lines [1] = assay: Caspase-Glo 3/7 apoptosis induction assay in BL cell lines; conditions: 24 hour treatment, four BL cell lines; ARV-825 0.1 µM, JQ1 1.0 µM, OTX015 1.0 µM
In short: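 Four Burkitt lymphoma lines (Namalwa, Ramos, CA-46, DAUDI; from ATCC, maintained as instructed) were exposed for 24 hours to test compounds at 0.1 or 1.0 µM. Puromycin served as the apoptosis-induction positive control. Caspase 3/7 activity was read by luminescent Caspase-Glo 3/7 assay following the manufacturer's protocol.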

c-MYC = c-MYC protein level by immunoblot in BL cell lines; conditions: for c-MYC level suppression: overnight treatment with increasing doses, BL cells, immunoblot; for c-MYC level upon withdrawal of compound from culture media: 1.0 µM for 24 hours, then removal, Namalwa and Ramos cells; for Time for c-MYC to recover to control level after compound removal: Namalwa cells, 24 hrs treatment (1.0 µM), three washes
Ramos cells = assay: PARP cleavage by immunoblot; conditions: 48 hours, 0.1 µM
BL cell lines [2] = assay: Proliferation by CellTiter-Glo assay in BL cell lines; conditions: 72 hours; for Effect on proliferation: BL cell lines, CTG assay
In short: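 Burkitt lymphoma cells were seeded at 50000 per 100 µl in 96-well plates and given increasing concentrations of test compound. After 72 hours, CellTiter-Glo reagent was added and luminescence was read. Relative growth was calculated against DMSO-treated control cells.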

BRD2 = BRD2 protein degradation by immunoblot; conditions: Supp Figure 3
BRD3 = BRD3 protein degradation by immunoblot; conditions: Supp Figure 3
SLC19A1 = SLC19A1 expression by RT-qPCR in Namalwa cells; conditions: for Time for SLC19A1 to recover to control treatment level post compound removal: 24 hours treatment (1.0 µM), qPCR
BRD4 = BRD4 (Homo sapiens, UniProt O60885); assay: BRD4 protein level by immunoblot in BL cell lines

Row | SMILES | Caspases 3/7 activity (BL cell lines [1]) | c-MYC level suppression (c-MYC) | Apoptosis (PARP cleavage) (Ramos cells) | Proliferation suppression in presence of excessive pomalidomide (BL cell lines [2]; ARV-825 0.01 or 0.1 µM with pomalidomide 1.0 or 10.0 µM) | Effect on proliferation (BL cell lines [2]) | BRD2 degradation (BRD2) | BRD3 degradation (BRD3) | SLC19A1 suppression (SLC19A1; compared with JQ1 and OTX015) | c-MYC level upon withdrawal of compound from culture media (c-MYC) | Time for c-MYC to recover to control level after compound removal (c-MYC) [h] | Time for SLC19A1 to recover to control treatment level post compound removal (SLC19A1) [h] | Effect on BRD4 protein level (BRD4)
1 | Cc1sc2c(c1C)C(c1ccc(Cl)cc1)=N[C@@H](CC(=O)Nc1ccc(OCCOCCOCCOCCNc3cccc4c3C(=O)N(C3CCC(=O)NC3=O)C4=O)cc1)c1nnc(C)n1-2 (some centres unmarked) [ARV-825] | increased caspases 3/7 activity | more pronounced downregulation of c-MYC | significant apoptosis | rescued the proliferation suppression effect | more pronounced suppression of proliferation than both JQ1 and OTX015 | can be degraded | can be degraded | suppressed more substantially |  |  |  | 
2 | Cc1sc2c(c1C)C(c1ccc(Cl)cc1)=N[C@@H](CC(=O)OC(C)(C)C)c1nnc(C)n1-2 [JQ1] | not with high dose of JQ1 and OTX015 | unable to suppress c-MYC levels fully |  |  |  |  |  |  | rapidly restored to normal | 4 | 6 | 
3 | Cc1sc2c(c1C)C(c1ccc(Cl)cc1)=N[C@@H](CC(=O)Nc1ccc(O)cc1)c1nnc(C)n1-2 [OTX015] | not with high dose of JQ1 and OTX015 | unable to suppress c-MYC levels fully |  |  |  |  |  |  | rapidly restored to normal | 4 | 6 | 
4 | Nc1cccc2c1C(=O)N(C1CCC(=O)NC1=O)C2=O (centres unmarked) [pomalidomide] |  |  |  |  | didn’t show any significant effects |  |  |  |  |  |  | no impact on BRD4 protein levels
